In ChEMBL document CHEMBL4371064, “Erythrofordins D and E, two new cassaine-type diterpenes from Erythrophleum suaveolens” (2019):

Key:
Format in all cases: functional
[1] = tested on: SF-539; test: Growth inhibition of human SF539 cells incubated for 48 hrs by sulforhodamine B assay; details: SF-539, 48 h
Outline: (§1)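 Run in the NCI-60 human tumour cell line panel with dose-response testing. GI50 was determined for each cell line from its dose-response data.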

[2] = tested on: NCI-H226; test: Growth inhibition of human NCI-H226 cells incubated for 48 hrs by sulforhodamine B assay; details: NCI-H226, 48 h; outline: as §1
[3] = tested on: RPMI-8226; test: Growth inhibition of human RPMI8226 cells incubated for 48 hrs by sulforhodamine B assay; details: RPMI-8226, 48 h; outline: as §1
[4] = tested on: EKVX; test: Growth inhibition of human EKVX cells incubated for 48 hrs by sulforhodamine B assay; outline: as §1
[5] = tested on: COLO 205; test: Growth inhibition of human COLO205 cells incubated for 48 hrs by sulforhodamine B assay; details: COLO 205, 48 h; outline: as §1
[6] = tested on: SN12C; test: Growth inhibition of human SN12C cells incubated for 48 hrs by sulforhodamine B assay; outline: as §1
[7] = tested on: K562; test: Growth inhibition of human K562 cells incubated for 48 hrs by sulforhodamine B assay; details: K562, 48 h; outline: as §1
[8] = tested on: 786-0; test: Growth inhibition of human 786-0 cells incubated for 48 hrs by sulforhodamine B assay; details: 786-0, 48 h; outline: as §1
[9] = tested on: SK-MEL-5; test: Growth inhibition of human SK-MEL-5 cells incubated for 48 hrs by sulforhodamine B assay; details: SK-MEL-5, 48 h; outline: as §1
[10] = tested on: ACHN; test: Growth inhibition of human ACHN cells incubated for 48 hrs by sulforhodamine B assay; outline: as §1
[11] = tested on: UACC-257; test: Growth inhibition of human UACC257 cells incubated for 48 hrs by sulforhodamine B assay; details: UACC-257, 48 h
Outline: (§2)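 Tested in the NCI 60-human-tumour-cell-line screen using the five-dose format. GI₅₀ was derived from each cell line's dose-response. TGI and LC₅₀ were derived from the same dose-response data.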

[12] = tested on: NCI-H460; test: Growth inhibition of human NCI-H460 cells incubated for 48 hrs by sulforhodamine B assay; details: NCI-H460, 48 h; outline: as §1
[13] = tested on: A498; test: Growth inhibition of human A498 cells incubated for 48 hrs by sulforhodamine B assay; details: A498, 48 h
Outline: (§3)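 Run within the NCI-60 human tumour cell line panel as a dose-response screen. For each cell line the readouts are GI50, TGI and LC50. Per-line log values also feed a mean-graph analysis, in which the arithmetic mean of the log values across all lines is subtracted from each line's log value.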

[14] = tested on: LOX IMVI; test: Growth inhibition of human LOXIMVI cells incubated for 48 hrs by sulforhodamine B assay; outline: as §1
[15] = tested on: HCT-116; test: Growth inhibition of human HCT116 cells incubated for 48 hrs by sulforhodamine B assay; details: HCT-116, 48 h; outline: as §1
[16] = tested on: HL-60(TB); test: Growth inhibition of human HL-60(TB) cells incubated for 48 hrs by sulforhodamine B assay; details: HL-60, 48 h; outline: as §3
[17] = tested on: NCI-H23; test: Growth inhibition of human NCI-H23 cells incubated for 48 hrs by sulforhodamine B assay; details: NCI-H23, 48 h; outline: as §1
[18] = tested on: UO-31; test: Growth inhibition of human UO31 cells incubated for 48 hrs by sulforhodamine B assay; details: UO-31, 48 h; outline: as §2
[19] = tested on: RXF 393; test: Growth inhibition of human RXF393 cells incubated for 48 hrs by sulforhodamine B assay; details: RXF 393, 48 h; outline: as §1
[20] = tested on: SF-268; test: Growth inhibition of human SF268 cells incubated for 48 hrs by sulforhodamine B assay; details: SF-268, 48 h; outline: as §1
[21] = tested on: HOP-62; test: Growth inhibition of human HOP62 cells incubated for 48 hrs by sulforhodamine B assay; details: HOP-62, 48 h; outline: as §1
[22] = tested on: DU-145; test: Growth inhibition of human DU145 cells incubated for 48 hrs by sulforhodamine B assay; details: DU-145, 48 h; outline: as §1
[23] = tested on: CCRF-CEM; test: Growth inhibition of human CCRF-CEM cells incubated for 48 hrs by sulforhodamine B assay; outline: as §1
[24] = tested on: BT-549; test: Growth inhibition of human BT549 cells incubated for 48 hrs by sulforhodamine B assay; details: BT-549, 48 h; outline: as §1
[25] = tested on: TK-10; test: Growth inhibition of human TK10 cells incubated for 48 hrs by sulforhodamine B assay; details: TK-10, 48 h; outline: as §2
[26] = tested on: OVCAR-5; test: Growth inhibition of human OVCAR5 cells incubated for 48 hrs by sulforhodamine B assay; details: OVCAR-5, 48 h; outline: as §1
[27] = tested on: SNB-75; test: Growth inhibition of human SNB75 cells incubated for 48 hrs by sulforhodamine B assay; details: SNB-75, 48 h; outline: as §1
[28] = tested on: OVCAR-4; test: Growth inhibition of human OVCAR4 cells incubated for 48 hrs by sulforhodamine B assay; details: OVCAR-4, 48 h; outline: as §1
[29] = tested on: OVCAR-3; test: Growth inhibition of human OVCAR3 cells incubated for 48 hrs by sulforhodamine B assay; details: OVCAR-3, 48 h; outline: as §1
[30] = read-out: pLC50 (the source's name) (converted)

For COC(=O)/C=C1\CC[C@H]2[C@@H](CC(=O)[C@H]3C(C)(C)[C@@H](O)CC[C@]23C)[C@H]1C, the GI50 [1] was 1350 nM, the LC50 [1] was 16.2 µM and the TGI ([1]; read-out: pTGI (converted)) was 5.5 µM. For the same molecule, the GI50 [2] was 4.79 µM, the LC50 [2] was 25.1 µM and the TGI ([2]; read-out: pTGI (converted)) was 11 µM. The GI50 [3] was 8.91 µM, the LC50 [3] was greater than 34.7 µM and the TGI ([3]; read-out: pTGI (converted)) was greater than 34.7 µM. It also gave a GI50 [4] of 871 nM, an LC50 [4] of 11 µM and a TGI ([4]; read-out: pTGI (converted)) of 2690 nM. For the same molecule, the GI50 [5] was 10.5 µM, the LC50 [5] was greater than 34.7 µM and the TGI ([5]; read-out: pTGI (converted)) was greater than 34.7 µM. The GI50 [6] was 1100 nM, the LC50 [6] was greater than 34.7 µM and the TGI ([6]; read-out: pTGI (converted)) was 5.89 µM. For the same molecule, the GI50 [7] was 5.13 µM, the LC50 [7] was greater than 34.7 µM and the TGI ([7]; read-out: pTGI (converted)) was 28.8 µM. The GI50 [8] was 1120 nM, the LC50 [8] was 24.5 µM and the TGI ([8]; read-out: pTGI (converted)) was 4.27 µM. The GI50 [9] was 1290 nM, the LC50 [9] was 25.7 µM and the TGI ([9]; read-out: pTGI (converted)) was 5.75 µM. The GI50 [10] was 794 nM, the LC50 [10] was 10 µM and the TGI ([10]; read-out: pTGI (converted)) was 2190 nM. For the same molecule, the GI50 [11] was 6.03 µM, the LC50 [11] was greater than 34.7 µM and the TGI ([11]; read-out: pTGI (converted)) was 16.2 µM. It also gave a GI50 [12] of 776 nM, an LC50 [12] of 5.13 µM and a TGI ([12]; read-out: pTGI (converted)) of 1740 nM. It also gave an LC50 [13] greater than 34.7 µM, a TGI ([13]; read-out: pTGI (converted)) of 14.8 µM and a GI50 [14] of 2000 nM. It also gave an LC50 [14] greater than 34.7 µM, a TGI ([14]; read-out: pTGI (converted)) of 9.55 µM and a GI50 [15] of 1410 nM. It also gave an LC50 [15] greater than 34.7 µM, a TGI ([15]; read-out: pTGI (converted)) of 6.31 µM and a GI50 [16] of 5.37 µM. For the same molecule, the LC50 [16] was greater than 34.7 µM, the TGI ([16]; read-out: pTGI (converted)) was 21.4 µM and the GI50 [17] was 1230 nM. The LC50 [17] was greater than 34.7 µM, the TGI ([17]; read-out: pTGI (converted)) was 7.76 µM and the GI50 [18] was 1050 nM. It also gave an LC50 [18] of 16.2 µM, a TGI ([18]; read-out: pTGI (converted)) of 5.01 µM and a GI50 [19] of 933 nM. It also gave a CC50 [19, 30] greater than 34.7 µM, a TGI ([19]; read-out: pTGI (converted)) of 3.31 µM and a GI50 [20] of 1170 nM. For the same molecule, the LC50 [20] was 14.5 µM, the TGI ([20]; read-out: pTGI (converted)) was 4.47 µM and the GI50 [21] was 1100 nM. For the same molecule, the CC50 [21, 30] was 15.1 µM, the TGI ([21]; read-out: pTGI (converted)) was 4.47 µM and the GI50 [22] was 776 nM. For the same molecule, the LC50 (concentration killing 50% of cells) [22] was 4.79 µM, the TGI ([22]; read-out: pTGI (converted)) was 1740 nM and the GI50 [23] was 1150 nM. For the same molecule, the LC50 [23] was greater than 34.7 µM, the TGI ([23]; read-out: pTGI (converted)) was 7.59 µM and the GI50 [24] was 1260 nM. For the same molecule, the LC50 [24] was greater than 34.7 µM, the TGI ([24]; read-out: pTGI (converted)) was 5.5 µM and the GI50 [25] was 1480 nM. The LC50 (lethal concentration killing 50% of cells) [25] was greater than 34.7 µM, the TGI ([25]; read-out: pTGI (converted)) was 7.94 µM and the GI50 [26] was 5.89 µM. For the same molecule, the LC50 [26] was greater than 34.7 µM, the TGI ([26]; read-out: pTGI (converted)) was 17.4 µM and the GI50 [27] was 1100 nM. For the same molecule, the LC50 (concentration killing 50% of cells) [27] was 23.4 µM, the TGI ([27]; read-out: pTGI (converted)) was 6.46 µM and the GI50 [28] was 3.72 µM. It also gave an LC50 [28] greater than 34.7 µM, a TGI ([28]; read-out: pTGI (converted)) of 12.3 µM and a GI50 [29] of 1320 nM. For the same molecule, the LC50 [29] was 21.4 µM and the TGI ([29]; read-out: pTGI (converted)) was 4.9 µM.
